Broadly, the IC50 is the concentration that inhibits the measured activity by half. Read a low IC50 as greater potency in that assay. Broadly, the pKa is the negative logarithm of the acid dissociation constant. A lower pKa goes with a stronger acid or weaker base. What is called LC50 is the concentration that kills 50% of the test population.

Values after ≈ are worked out from the molar mass of the structure shown. Active and inactive are the calls of the source. No cut-off for these calls is given here.

The target of one series is Acetylcholinesterase (Homo sapiens, UniProt P22303). The series can be described thus: Inhibition of AChE (unknown origin) by Ellman colorimetric method. For orientation: DTNB colorimetry detects thiols as they appear.
Sequence of Acetylcholinesterase (P22303 whole entry): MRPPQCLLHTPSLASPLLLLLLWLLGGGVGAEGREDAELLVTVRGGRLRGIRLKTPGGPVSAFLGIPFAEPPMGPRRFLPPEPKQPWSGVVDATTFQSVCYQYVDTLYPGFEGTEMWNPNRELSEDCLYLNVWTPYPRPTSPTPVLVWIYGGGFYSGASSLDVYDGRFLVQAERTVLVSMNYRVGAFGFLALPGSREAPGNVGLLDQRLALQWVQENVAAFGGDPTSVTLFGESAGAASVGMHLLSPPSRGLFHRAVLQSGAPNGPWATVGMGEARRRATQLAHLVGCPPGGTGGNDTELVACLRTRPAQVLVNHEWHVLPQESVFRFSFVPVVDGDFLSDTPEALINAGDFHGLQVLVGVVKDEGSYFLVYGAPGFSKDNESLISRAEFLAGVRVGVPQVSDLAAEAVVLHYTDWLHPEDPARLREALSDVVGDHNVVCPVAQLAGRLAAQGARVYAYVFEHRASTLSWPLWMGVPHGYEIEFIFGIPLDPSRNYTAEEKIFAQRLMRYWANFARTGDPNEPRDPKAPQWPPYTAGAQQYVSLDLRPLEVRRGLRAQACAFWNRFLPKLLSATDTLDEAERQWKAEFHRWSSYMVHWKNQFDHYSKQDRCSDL
Series [1] is described as follows: Dissociation constant, pKa of the compound. The series is classed as physicochemical.
Series [2] relates to Aedes aegypti. The series can be described thus: Insecticidal activity against third-instar larvae of Aedes aegypti assessed as mortality at 140 ppm after 24 to 48 hrs. The series is classed as functional, organism-based. In short, it runs like this:
(§1)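 Diagnostic screen with third-instar larvae. Five larvae per pot, four replicates per concentration. Compounds tested at 300, 270, 180, 140, 70, 60, 45 and 25 ppm. Control pots held 1% DMSO only. Mortality was scored at 24 and 48 h. Larvae that could not reach the water surface when touched were counted as dead.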

Series [3] has as its system Aedes aegypti. The series can be described thus: Insecticidal activity against third-instar larvae of Aedes aegypti assessed as mortality after 24 hrs. The series is classed as functional. The procedure, abridged:
(§2)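 In a second bioassay, third-instar larvae were exposed to 150, 130, 100, 85 and 55 ppm, with a 1% DMSO control. Five larvae per pot, four replicates. Death was scored as failure to reach the water surface when touched, at 24 h or 48 h. LC50 and LC99 with confidence intervals came from probit analysis.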

Series [4] has as its system Aedes aegypti. The series can be described thus: Insecticidal activity against third-instar larvae of Aedes aegypti assessed as mortality after 48 hrs. The class given is functional. In short, it runs like this: as §2
For series [5], the system named is Aedes aegypti. Briefly: Insecticidal activity against third-instar larvae of Aedes aegypti assessed as mortality at 300 ppm after 24 to 48 hrs. The class given is functional, organism-based. The procedure, abridged: as §1
Series [6] relates to Aedes aegypti. The series can be described thus: Insecticidal activity against third-instar larvae of Aedes aegypti assessed as mortality at 180 ppm after 24 to 48 hrs. The class given is functional, organism-based. In short, it runs like this: as §1
Series [7] has as its system Aedes aegypti. The series can be described thus: Insecticidal activity against third-instar larvae of Aedes aegypti assessed as mortality at 25 ppm after 24 to 48 hrs. The series is classed as functional, organism-based. In short, it runs like this:
as §1

Series [8] concerns Aedes aegypti. The series can be described thus: Insecticidal activity against third-instar larvae of Aedes aegypti assessed as mortality at 60 ppm after 24 to 48 hrs. The class given is functional, organism-based. In short, it runs like this:
as §1

The test system of series [9] is Aedes aegypti. Briefly: Insecticidal activity against third-instar larvae of Aedes aegypti assessed as mortality at 270 ppm after 24 to 48 hrs. The class given is functional, organism-based. The procedure, abridged: as §1
Series [10] deals with Aedes aegypti. Briefly: Insecticidal activity against third-instar larvae of Aedes aegypti assessed as mortality at 70 ppm after 24 to 48 hrs. The class given is functional, organism-based. In short, it runs like this:
as §1

Series [11] relates to Aedes aegypti. The series can be described thus: Insecticidal activity against third-instar larvae of Aedes aegypti assessed as mortality at 45 ppm after 24 to 48 hrs. The series is classed as functional, organism-based. The procedure, abridged:
as §1

Series [12] relates to Aedes aegypti. The series can be described thus: Insecticidal activity against third-instar larvae of Aedes aegypti assessed as mortality. The series is classed as functional. The procedure, abridged:
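Third-instar larvae exposed in a diagnostic screen to 1000, 300, 270, 180, 140, 70, 60, 45 and 25 ppm. Five larvae per pot, four replicates per concentration, 1% DMSO-only control. Mortality scored at 24 and 48 h; larvae unable to reach the water surface when touched were counted dead.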

Turning to `COc1cc(C(C#N)N2CCN(C)CC2)cc(OC)c1OC` (racemic), on Acetylcholinesterase, the IC50 came out at 406 µM. Moreover, in series [1], the pKa amounted to 7.6.
For `N#CC(c1ccc2c(c1)OCO2)N1CCOCC1` (racemic), the outcome in the series on Aedes aegypti [2] was Active. Moreover, on Acetylcholinesterase, the IC50 worked out at 58 µM. This molecule had a pKa in series [1] of 2.2.
`COc1cc(C(C#N)N2CCOCC2)cc(OC)c1OC` (racemic) returned a concentration for half-maximal inhibition (IC50) at Acetylcholinesterase of 389 µM. The pKa in series [1] was 2.1.
For `CN1CCN(C(C#N)c2ccc3c(c2)OCO3)CC1` (racemic) the same measures were 275 µM and 7.6.
Molecule `N#CC(c1ccc(O)cc1)N1CCOCC1` (racemic) registered a pKa in series [1] of 2.4.
As to `COc1ccc(C(C#N)N2CCCCC2)cc1OC` (racemic), the LC99 with Aedes aegypti [3] was 147.54 ppm; in the series with Aedes aegypti [4], 155.57 ppm. The LC50 with Aedes aegypti [3] (Aedes aegypti, 24 h) came to 88.1 mg/L (≈ 338 µM); in the series on Aedes aegypti [4] (Aedes aegypti, 48 h), 87.5 mg/L (≈ 336 µM). The outcome with Aedes aegypti [5] and in the series on Aedes aegypti [6] was Active. This molecule yielded an IC50 against Acetylcholinesterase of 45 µM. In series [1], the pKa was 4.
`N#CC(c1ccc(O)cc1)N1CCCCC1` (racemic) registered an IC50 at Acetylcholinesterase of 93 µM. In addition, in series [1], the pKa was determined as 4.2.
Turning to `COc1cc(C(C#N)N2CCCCC2)ccc1O` (racemic), on Acetylcholinesterase, the IC50 was 448 µM. Besides, in series [1], the pKa was determined as 4.1.
The molecule `COc1cc(C(C#N)N2CCOCC2)ccc1O` (racemic) registered an IC50 at Acetylcholinesterase of 409 µM. This molecule also had a pKa in series [1] of 2.3.
Turning to `COc1ccc(C(C#N)N2CCN(C)CC2)cc1OC` (racemic), at Acetylcholinesterase, the half-maximal inhibitory concentration (IC50) came to 379 µM. This molecule also came in with a pKa in series [1] of 7.6.
On to `COc1ccc(C(C#N)N2CCCC2)cc1OC` (racemic), for which the result with Aedes aegypti [2], in the series with Aedes aegypti [7], in the series with Aedes aegypti [8] and in the series with Aedes aegypti [6] was Active. The molecule further displayed an IC50 at Acetylcholinesterase of 42 µM. In [1], this molecule returned a pKa of 4.3.
Consider `COc1ccc(C(C#N)N2CCOCC2)cc1OC` (racemic), for which the outcome with Aedes aegypti [2] was Active. This molecule also displayed an IC50 on Acetylcholinesterase of 54 µM. Besides, the pKa in [1] was 2.2.
Turning to `N#CC(c1ccc2c(c1)OCO2)N1CCCCC1` (racemic), the outcome in the series with Aedes aegypti [2], in the series on Aedes aegypti [7], with Aedes aegypti [9], in the series on Aedes aegypti [10], in the series with Aedes aegypti [11] and in the series on Aedes aegypti [6] was Active. The molecule also showed an IC50 at Acetylcholinesterase of 61.4 µM. The molecule further displayed a pKa in series [1] of 4.
With `N#CC(c1ccc2c(c1)OCO2)N1CCCC1` (racemic), the result in the series on Aedes aegypti [2], with Aedes aegypti [9] and in the series on Aedes aegypti [6] was Active. Further, the IC50 on Acetylcholinesterase worked out at 51 µM. Besides, in [1], the pKa came out at 4.3.
Regarding `COc1cc(C(C#N)N2CCCCC2)cc(OC)c1OC` (racemic), the IC50 against Acetylcholinesterase amounted to 381 µM. Also, the pKa in series [1] came to 3.9.
As to `COc1cc(C(C#N)N2CCCC2)cc(OC)c1OC` (racemic), half-maximal inhibition against Acetylcholinesterase (IC50) required 321 µM. Also, the pKa in [1] worked out at 4.2.
The molecule `COc1ccc(C(C#N)N2CCCCC2)cc1O` (racemic) gave an IC50 against Acetylcholinesterase of 478 µM. This molecule also gave a pKa in series [1] of 4.
For `COc1ccc(C(C#N)N2CCCC2)cc1O` (racemic) the same measures were 394 µM and 4.3.
For the molecule `COc1ccc(C(C#N)N2CCOCC2)cc1O` (racemic), the IC50 against Acetylcholinesterase was determined as 363 µM. Also, the pKa in series [1] was found to be 2.2.
In the case of `COc1ccc(C(C#N)N2CCN(C)CC2)cc1O` (racemic), 350 µM corresponded to half-maximal inhibition on Acetylcholinesterase (IC50). Also, the pKa in [1] worked out at 7.7.
For `COc1cc(C(C#N)N2CCCC2)ccc1O` (racemic) the same measures were 358 µM and 4.4.
For `COc1cc(C(C#N)N2CCN(C)CC2)ccc1O` (racemic) the same measures were 340 µM and 7.7.
Turning to `N#CC(c1ccc(O)cc1)N1CCCC1` (racemic), the pKa in [1] amounted to 4.5.
In series [1], `CN1CCN(C(C#N)c2ccc(O)cc2)CC1` (racemic) had a pKa of 7.7.
Molecule `CCOP(=S)(OCC)Oc1cc(C)nc(C(C)C)n1` [DIMPYLATE] showed an IC50 against Acetylcholinesterase of 1.9 µM.
For the molecule `COP(=S)(OC)Oc1ccc(Sc2ccc(OP(=S)(OC)OC)cc2)cc1` [TEMEFOS], the LC50 with Aedes aegypti [12] amounted to 0.006 mg/L (≈ 0.0129 µM).

The values are drawn from ChEMBL document CHEMBL3232744, “Design, synthesis, acetylcholinesterase inhibition and larvicidal activity of girgensohnine analogs on Aedes aegypti, vector of dengue fever” (Eur J Med Chem, 2014).
